Source: ChEMBL document CHEMBL4609978, “Synthesis and evaluation of 2'-dihalo ribonucleotide prodrugs with activity against hepatitis C virus” (Bioorg Med Chem, 2020)
Each block holds one molecule with its values, some of them ahead of it.

How the values were obtained:
Hepatitis C virus [1] = test: Antiviral activity against HCV genotype 1a H77 infected in human HuH7 replicon cells assessed as inhibition of viral replication after 3 days by luciferase reporter gene assay; type: functional, organism-based, Hepacivirus hominis; conditions: subtype 1a H77, Huh-7, 72 h
In short: (§1)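 Stable subgenomic replicon cell lines (genotype 1a-H77 or 1b-Con1) carrying a luciferase reporter; compounds added in DMEM with 5% FBS, cells incubated 3 days with or without compound, then lysed and luciferase activity read; EC50 from nonlinear regression fit to 4-parameter logistic equation.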

Hepatitis C virus [2] = test: Antiviral activity against HCV genotype 1b Con1 infected in human HuH7 replicon cells assessed as inhibition of viral replication after 3 days by luciferase reporter gene assay; type: functional, organism-based, Hepacivirus hominis; conditions: subtype 1b Con1, Huh-7, 72 h; in short: as §1
[3] = Cytotoxicity against human HuH7 cells assessed as reduction in cell viability; type: cell-based, Huh-7; conditions: read-out: TD50 (the source's name)
Hepatitis C virus [4] = test: Antiviral activity against HCV genotype 1b Con1 expressing wild type NS5B infected in human HuH7 replicon cells assessed as inhibition of viral replication after 4 days by luciferase reporter gene based assay; type: functional, organism-based, Hepacivirus hominis; conditions: subtype 1b Con1, Huh-7, 96 h
Hepatitis C virus [5] = test: Antiviral activity against HCV genotype 1b Con1 expressing NS5B S282T mutant infected in human HuH7 replicon cells assessed as inhibition of viral replication after 4 days by luciferase reporter gene based assay; type: functional, organism-based, Hepacivirus hominis; conditions: subtype 1b Con1, Huh-7, 96 h
Hepatitis C virus [6] = test: Antiviral activity against HCV genotype 2a expressing wild type NS5B infected in human HuH7 replicon cells assessed as inhibition of viral replication after 4 days by luciferase reporter gene based assay; type: functional, organism-based, Hepacivirus hominis; conditions: subtype 2a, Huh-7, 96 h
Hepatitis C virus [7] = test: Antiviral activity against HCV genotype 2a expressing NS5B S282T mutant infected in human HuH7 replicon cells assessed as inhibition of viral replication after 4 days by luciferase reporter gene based assay; type: functional, organism-based, Hepacivirus hominis; conditions: subtype 2a, Huh-7, 96 h
Hepatitis C virus [8] = test: Antiviral activity against HCV genotype 3a expressing wild type NS5B infected in human HuH7 replicon cells assessed as inhibition of viral replication after 4 days by luciferase reporter gene based assay; type: functional, organism-based, Hepacivirus hominis; conditions: subtype 3a, Huh-7, 96 h
Hepatitis C virus [9] = test: Antiviral activity against HCV genotype 3a expressing NS5B S282T mutant infected in human HuH7 replicon cells assessed as inhibition of viral replication after 4 days by luciferase reporter gene based assay; type: functional, organism-based, Hepacivirus hominis; conditions: subtype 3a, Huh-7, 96 h
Hepatitis C virus [10] = test: Antiviral activity against HCV genotype 4a expressing wild type NS5B infected in human HuH7 replicon cells assessed as inhibition of viral replication after 4 days by luciferase reporter gene based assay; type: functional, organism-based, Hepacivirus hominis; conditions: subtype 4a, Huh-7, 96 h
Hepatitis C virus [11] = test: Antiviral activity against HCV genotype 6a expressing wild type NS5B infected in human HuH7 replicon cells assessed as inhibition of viral replication after 4 days by luciferase reporter gene based assay; type: functional, organism-based, Hepacivirus hominis; conditions: subtype 6a, Huh-7, 96 h
[12] = Prodrug conversion in human primary hepatocytes assessed as nucleotide triphosphate level at 100 uM incubated for 4 hrs followed by compound wash-out for 20 hrs and measured following 4 hrs incubation period by LC-MS/MS analysis; type: ADME, cell-based, Hepatocyte
In short: (§2)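 Cryopreserved primary human hepatocytes plated ~55,000 viable cells/well on collagen, medium changed after 4–6 h to Williams E maintenance medium with Geltrex 0.35 mg/mL, overnight at 37 °C; prodrug 100 µM for 4 h, then washed; second plate held a further 20 h drug-free; cells washed with ice-cold HBSS, triphosphate measured by LC-MS/MS at 4 or 24 h.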

[13] = Prodrug conversion in human primary hepatocytes assessed as nucleotide triphosphate level at 100 uM incubated for 4 hrs and followed by compound washout for 20 hrs and measured following 24 hrs incubation period by LC-MS/MS analysis; type: ADME, cell-based, Hepatocyte; in short: as §2
Hepatitis C virus [14] = test: Antiviral activity against HCV genotype 1b Con1 over expressing CES1 infected in human HuH7 replicon cells assessed as inhibition of viral replication after 3 days by luciferase reporter gene assay; type: functional, organism-based, Hepacivirus hominis; conditions: subtype 1b Con1, Huh-7, 72 h
[15] = Aqueous solubility of compound in pH 7.4 phosphate buffer; type: physicochemical
[16] = Stability in dog plasma assessed as parent compound remaining after 4 hrs; type: ADME, cell-free, Canis lupus familiaris; conditions: read-out: Stability
In short: (§3)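 Prodrug incubated 4 h at 37 °C in dog or human plasma; result given as percent parent remaining.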

[17] = Stability in human plasma assessed as parent compound remaining after 4 hrs; type: ADME, cell-free; conditions: read-out: Stability; in short: as §3
[18] = Unbound drug level in dog plasma; type: ADME, cell-free, Canis lupus familiaris
[19] = Unbound drug level in human plasma; type: ADME, cell-free
[20] = Intrinsic clearance in dog hepatocytes; type: ADME, cell-based, Canis lupus familiaris, Hepatocyte; conditions: read-out: CLH (converted)
[21] = Prodrug conversion in Beagle dog liver assessed as nucleotide triphosphate level at 5 mg/kg, po administered as single dose measured after 4 hrs by LC-MS/MS analysis; type: ADME, organism-based, Canis lupus familiaris; conditions: in vivo
[22] = Prodrug conversion in Beagle dog liver assessed as nucleotide triphosphate level at 5 mg/kg, po co-dosed with 5 mg/kg sofosbuvir measured after 4 hrs by LC-MS/MS analysis; type: ADME, organism-based, Canis lupus familiaris; conditions: in vivo
In short: (§4)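 Beagle dogs (3 per time point) given single oral prodrug 5 mg/kg in EtOH:PEG-400:Phosal 53 MCT (10:30:60, w/w), cassette-dosed with sofosbuvir 5 mg/kg as internal standard; liver biopsies at 4 or 24 h, flash frozen, triphosphate measured by LC-MS/MS.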

[23] = Prodrug conversion in Beagle dog liver assessed as nucleotide triphosphate level at 5 mg/kg, po administered as single dose measured after 24 hrs by LC-MS/MS analysis; type: ADME, organism-based, Canis lupus familiaris; conditions: in vivo
[24] = Prodrug conversion in Beagle dog liver assessed as nucleotide triphosphate level at 5 mg/kg, po co-dosed with 5 mg/kg sofosbuvir measured after 24 hrs by LC-MS/MS analysis; type: ADME, organism-based, Canis lupus familiaris; conditions: in vivo; in short: as §4
[25] = Distribution coefficient, logD of compound by HT-LCMS analysis; type: physicochemical; conditions: octanol/water
[26] = Intrinsic clearance in human hepatocytes; type: ADME, cell-based, Hepatocyte; conditions: read-out: CLH (converted)
Hepatitis C virus [27] = test: Potency index, ratio of sofosbuvir EC50 to compound EC50 for HCV genotype 1a H77 infected in human HuH7 replicon cells assessed as inhibition of viral replication after 3 days by luciferase reporter gene assay; type: functional, Hepacivirus hominis, subtype 1a H77, Huh-7
In short: (§5)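 Stable subgenomic luciferase-reporter replicon Huh-7 lines, genotype 1a-H77 or 1b-Con1. Test compound and sofosbuvir comparator each run in DMEM with 5% FBS for 3 days. Cells lysed and luciferase activity read. EC50 obtained by nonlinear regression to a 4-parameter logistic equation. Index is sofosbuvir EC50 divided by compound EC50, both from this assay.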

Hepatitis C virus [28] = test: Potency index, ratio of sofosbuvir EC50 to compound EC50 for HCV genotype 1b Con1 infected in human HuH7 replicon cells assessed as inhibition of viral replication after 3 days by luciferase reporter gene assay; type: functional, Hepacivirus hominis, subtype 1b Con1, Huh-7; in short: as §5
[29] = Prodrug conversion in Beagle dog liver assessed as nucleotide triphosphate level at 5 mg/kg, po qd for 4 days and measured at 24 hrs post-last dose by LC-MS/MS analysis; type: ADME, organism-based, Canis lupus familiaris; conditions: in vivo
[30] = Prodrug conversion in Beagle dog liver assessed as nucleotide triphosphate level at 5 mg/kg, po qd for 4 days co-dosed with 5 mg/kg sofosbuvir and measured at 24 hrs post-last dose by LC-MS/MS analysis; type: ADME, organism-based, Canis lupus familiaris; conditions: in vivo
In short: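 Beagle dogs (3 per time point) dosed orally once daily for 4 days with prodrug (1 or 5 mg/kg) in EtOH:PEG-400:Phosal 53 MCT (10:30:60, w/w) together with sofosbuvir 5 mg/kg; liver biopsy 24 h after final dose, flash frozen, triphosphate by LC-MS/MS.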

Compound: CC(C)OC(=O)[C@H](C)N[P@](=O)(OC[C@H]1O[C@@H](n2ccc(=O)[nH]c2=O)C(Br)(Br)[C@@H]1O)Oc1ccccc1
EC50 (Hepatitis C virus [1]): 408 nM
EC50 (Hepatitis C virus [2]): 522 nM
CC50 [3]: > 100000 nM

Compound: CC(C)OC(=O)[C@H](C)N[P@](=O)(OC[C@H]1O[C@@H](n2ccc(=O)[nH]c2=O)[C@](C)(F)[C@@H]1O)Oc1ccccc1 [SOFOSBUVIR]
EC50 (Hepatitis C virus [1]): 155 to 168 nM
EC50 (Hepatitis C virus [2]): 188 to 230 nM
CC50 [3]: > 100000 nM
EC50 (Hepatitis C virus [4]): 62 nM
EC50 (Hepatitis C virus [5]): 638 nM
EC50 (Hepatitis C virus [6]): 681 nM
EC50 (Hepatitis C virus [7]): 1000 nM
EC50 (Hepatitis C virus [8]): 75.1 nM
EC50 (Hepatitis C virus [9]): 330 nM
EC50 (Hepatitis C virus [10]): 78.5 nM
EC50 (Hepatitis C virus [11]): 86.7 nM
Drug metabolism [12]: 97 µM
Drug metabolism [13]: 122 µM
EC50 (Hepatitis C virus [14]): 53 nM
solubility [15]: > 200 µM
remaining at 4 h [16]: 93%
remaining at 4 h [17]: 96%
fraction unbound [18]: 0.323
Fu [19]: 0.563
CLint scaled [20]: 40 mL/min/kg

Compound: CC(C)OC(=O)[C@H](C)N[P@](=O)(OC[C@H]1O[C@@H](n2ccc(=O)[nH]c2=O)[C@@](F)(Br)[C@@H]1O)Oc1ccccc1
EC50 (Hepatitis C virus [1]): 56 nM
EC50 (Hepatitis C virus [2]): 87 to 95 nM
CC50 [3]: > 100000 nM
EC50 (Hepatitis C virus [4]): 15.2 nM
EC50 (Hepatitis C virus [5]): 134 nM
EC50 (Hepatitis C virus [6]): 189 nM
EC50 (Hepatitis C virus [7]): 308 nM
EC50 (Hepatitis C virus [8]): 12.7 nM
EC50 (Hepatitis C virus [9]): 75.3 nM
EC50 (Hepatitis C virus [10]): 25.7 nM
EC50 (Hepatitis C virus [11]): 14.5 nM
Drug metabolism [21]: 11.5 µM
Drug metabolism [22]: 7.39 µM
Drug metabolism [23]: 6.61 µM
Drug metabolism [24]: 8.87 µM
Drug metabolism [12]: 192 µM
Drug metabolism [13]: 91 µM
EC50 (Hepatitis C virus [14]): 56 nM
logD [25]: 3.07
solubility [15]: > 200 µM
remaining at 4 h [16]: 86%
remaining at 4 h [17]: 100%
fraction unbound [18]: 0.367
fraction unbound [19]: 0.43
CLint scaled [26]: 257 mL/min/kg
Ratio EC50 (Hepatitis C virus [27]): 2 - 3
Ratio EC50 (Hepatitis C virus [28]): 2 - 3

Compound: CC(C)OC(=O)[C@H](C)N[P@](=O)(OC[C@H]1O[C@@H](n2ccc(=O)[nH]c2=O)[C@@](C)(F)[C@@H]1O)Oc1ccccc1
EC50 (Hepatitis C virus [1]): > 10000 nM
EC50 (Hepatitis C virus [2]): > 10000 nM
CC50 [3]: > 32000 nM

Compound: CCOC(=O)C(C)(C)N[P@@](=O)(OC[C@H]1O[C@@H](n2ccc(=O)[nH]c2=O)[C@](Cl)(Br)[C@@H]1O)Oc1ccccc1
EC50 (Hepatitis C virus [1]): 2720 nM
EC50 (Hepatitis C virus [2]): 2560 nM
Drug metabolism [21]: 7.21 µM
Drug metabolism [22]: 5.35 µM
Drug metabolism [23]: 2.64 µM
Drug metabolism [24]: 4.03 µM
Drug metabolism [29]: 1.43 µM
Drug metabolism [30]: 6.05 µM
logD [25]: 3.07
solubility [15]: > 200 µM
remaining at 4 h [16]: 100%
remaining at 4 h [17]: 92%
fraction unbound [18]: 0.187
fraction unbound [19]: 0.31
CLint scaled [20]: 98.3 mL/min/kg
CLint scaled [26]: 155 mL/min/kg

Compound: CC(C)OC(=O)[C@H](C)N[P@](=O)(OC[C@H]1O[C@@H](n2ccc(=O)[nH]c2=O)[C@@](F)(Cl)[C@@H]1O)Oc1ccccc1
EC50 (Hepatitis C virus [1]): 53 nM
EC50 (Hepatitis C virus [2]): 61 nM
CC50 [3]: 11000 nM
Ratio EC50 (Hepatitis C virus [27]): 3 - 4
Ratio EC50 (Hepatitis C virus [28]): 3 - 4

EC50 (Hepatitis C virus [1]): 412 nM
EC50 (Hepatitis C virus [2]): 515 nM
Drug metabolism [21]: 0.143 µM
Drug metabolism [22]: 1.76 µM
Drug metabolism [23]: 0.036 µM
Drug metabolism [24]: 1.26 µM
Drug metabolism [12]: 102 µM
Drug metabolism [13]: 24 µM
EC50 (Hepatitis C virus [14]): 218 nM
logD [25]: 3.21
solubility [15]: > 200 µM
Compound: CC(C)OC(=O)[C@H](C)N[P@@](=O)(OC[C@H]1O[C@@H](n2ccc(=O)[nH]c2=O)[C@](Cl)(Br)[C@@H]1O)Oc1ccccc1
